Drawing on ChEMBL document CHEMBL2169835, “Flavonoid dimers as novel, potent antileishmanial agents” (J Med Chem, 2012), this text covers IC50 for 19 compounds.

Test [1] concerns Leishmania donovani. In words: Antimicrobial activity against wild-type Leishmania donovani AG83 promastigote assessed as inhibition of parasite growth after 72 hrs by MTS assay. Type of test: functional, organism-based. The note with it: AG83, 72 h. The procedure, abridged:
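Promastigotes were grown in Schneider's medium pH 6.9 with 10% heat-inactivated FBS at 27 °C, seeded at 1 × 10^5 per well, and exposed to serial concentrations for 72 h at 27 °C. Compounds were in DMSO (≤1% final) or water. MTS:PMS (20:1) was added for 4 h, then OD490 was read.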
For orientation: Formazan colour is commonly taken as a measure of viable cells.

Test [2] relates to RAW264.7. As to the kind of experiment: Cytotoxicity against mouse RAW264.7 cells after 72 hrs by MTS assay. Type of test: cell-based. The note with it: RAW264.7, 72 h. The method in brief:
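RAW 264.7 murine macrophage line was plated at 1 × 10^4 cells per well in supplemented DMEM. Cells received a graded compound series for 72 h at 37 °C, 5% CO2, with a maximum of 1% DMSO. Viability was measured by MTS with PMS coupling at OD 490 nm, as percent of untreated control. The IC50 was the concentration reducing OD by half, given as mean ± SEM, N = 1–4.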

The test system of test [3] is Leishmania donovani. As to the kind of experiment: Antimicrobial activity against SSG-resistant Leishmania donovani 39 promastigote assessed as inhibition of parasite growth after 72 hrs by MTS assay. Type of test: functional, organism-based. The note with it: Leishmania donovani, 39, 72 h. The procedure, abridged:
(§1)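 Promastigotes were grown in Schneider's medium pH 6.9 with 10% heat-inactivated FBS at 27 °C, seeded at 1 × 10^5 per well, and exposed to serial concentrations for 72 h at 27 °C. Compounds were in DMSO (≤1% final) or water. MTS:PMS (20:1) was added for 4 h, then OD490 was read. Survival was % of untreated control; IC50 = concentration halving OD; N = 1−4.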

Test [4] deals with Leishmania donovani. As to the kind of experiment: Antimicrobial activity against pentamidine-resistant Leishmania donovani AG83PentR50 promastigote assessed as inhibition of parasite growth after 72 hrs by MTS assay. Type of test: functional, organism-based. Particulars: AG83PentR50, 72 h. The procedure, abridged: as §1

Usually IC50 stands for the concentration at which inhibition is half-maximal. Regarding `O=c1cc(-c2ccc(OCCOCCN(CCOCCOc3ccc(-c4cc(=O)c5ccccc5o4)cc3)Cc3ccc(F)cc3)cc2)oc2ccccc12`, the IC50 in test [1] was greater than 100 µM.

As to `Cc1c(-c2ccc(OCCOCCOCCOCCOCCOCCOc3ccc(-c4oc5ccccc5c(=O)c4C)cc3)cc2)oc2ccccc2c1=O`, the IC50 in test [2] turned out to be 2.3 µM; in test [3], 2.8 µM; in test [1], 1.9 µM; in test [4], 2.5 µM.

For the compound `O=c1cc(-c2ccc(OCCOCCN(CCOCCOc3ccc(-c4cc(=O)c5ccccc5o4)cc3)Cc3ccccc3F)cc2)oc2ccccc12`, the half-maximal inhibitory concentration (IC50) in test [1] was greater than 100 µM.

`COC(=O)c1ccc(CN(CCOCCOc2ccc(-c3cc(=O)c4ccccc4o3)cc2)CCOCCOc2ccc(-c3cc(=O)c4ccccc4o3)cc2)cc1`: the IC50 in test [2] was 45.7 µM; in test [3], greater than 100 µM; in test [1], greater than 100 µM.

Consider `CCN(CCOCCOc1ccc(-c2cc(=O)c3ccccc3o2)cc1)CCOCCOc1ccc(-c2cc(=O)c3ccccc3o2)cc1`, for which the 50% inhibitory concentration (IC50) amounted to 8.3 µM in test [2], 5.5 µM in test [3] and 3.2 µM in test [1].

With `O=c1cc(-c2ccc(OCCOCCOCCOCCOCCOCCOc3ccc(-c4cc(=O)c5c(O)cc(O)cc5o4)cc3)cc2)oc2cc(O)cc(O)c12`, the figures for the IC50 in test [3], in test [1] and in test [4] were 1.4 µM, greater than 24 µM and 11.8 µM, respectively.

As to `Cc1ccc(S(=O)(=O)N(CCOCCOc2ccc(-c3cc(=O)c4ccccc4o3)cc2)CCOCCOc2ccc(-c3cc(=O)c4ccccc4o3)cc2)cc1`, the IC50 in test [2] is greater than 100 µM; in test [3], greater than 100 µM; in test [1], 100 µM.

On to `CCOC(=O)CCN(CCOCCOc1ccc(-c2cc(=O)c3ccccc3o2)cc1)CCOCCOc1ccc(-c2cc(=O)c3ccccc3o2)cc1`, for which the figures for the IC50 in test [2], in test [3] and in test [1] were 16 µM, 6.6 µM and 3.8 µM, respectively.

In the case of `O=c1cc(-c2ccc(OCCOCCN(CCOCCOc3ccc(-c4cc(=O)c5ccccc5o4)cc3)Cc3ccc([N+](=O)[O-])cc3)cc2)oc2ccccc12`, the concentration for half-maximal inhibition (IC50) in test [2] was 70.3 µM; in test [3], greater than 100 µM; in test [1] it was greater than 100 µM.

In the case of `O=c1cc(-c2ccc(OCCOCCN(CCCc3ccccc3)CCOCCOc3ccc(-c4cc(=O)c5ccccc5o4)cc3)cc2)oc2ccccc12`, the IC50 in test [2] came to 85 µM; in test [3] it was 18.4 µM; in test [1], 8.9 µM.

In the case of `O=c1cc(-c2ccc(OCCOCCN(CCOCCOc3ccc(-c4cc(=O)c5ccccc5o4)cc3)Cc3cc(F)c(F)c(F)c3)cc2)oc2ccccc12`, in test [1], the IC50 is 33.3 µM.

For `O=c1c(O)c(-c2ccc(OCCOCCOCCOCCOc3ccc(-c4oc5ccccc5c(=O)c4O)cc3)cc2)oc2ccccc12`, the 50% inhibitory concentration (IC50) in test [3] and in test [1] was greater than 24 µM in each case.

Take `O=c1cc(-c2ccc(OCCOCCN(CCO)CCOCCOc3ccc(-c4cc(=O)c5ccccc5o4)cc3)cc2)oc2ccccc12`: the half-inhibitory concentration (IC50) in test [2] is 6.4 µM; in test [3] it was 7.2 µM; in test [1] it was 3.2 µM.

As to `O=c1cc(-c2ccc(OCCOCCN(CCOCCOc3ccc(-c4cc(=O)c5ccccc5o4)cc3)Cc3ccc(C(F)(F)F)cc3)cc2)oc2ccccc12`, the half-maximal inhibitory concentration (IC50) in test [1] came out at 14.1 µM.

As for `O=c1cc(-c2ccc(OCCOCCN(CCOCCOc3ccc(-c4cc(=O)c5ccccc5o4)cc3)Cc3ccccc3)cc2)oc2ccccc12`, the IC50 in test [2] is greater than 79 µM; in test [3], 12.3 µM; in test [1], 8.4 µM.

With `O=c1cc(-c2ccc(OCCOCCN(CCOCCOc3ccc(-c4cc(=O)c5ccccc5o4)cc3)Cc3ccnc4ccccc34)cc2)oc2ccccc12`, in test [1], the half-maximal inhibitory concentration (IC50) was determined as 20.4 µM.

Take `O=c1cc(-c2ccc(OCCOCCOCCOCCOc3ccc(-c4cc(=O)c5c(O)cccc5o4)cc3)cc2)oc2cccc(O)c12`: the IC50 in test [3] and in test [1] was greater than 24 µM throughout.

Take `CS(=O)(=O)N(CCOCCOc1ccc(-c2cc(=O)c3ccccc3o2)cc1)CCOCCOc1ccc(-c2cc(=O)c3ccccc3o2)cc1`: the IC50 in test [2] came out at 96 µM; in test [3], 0.9 µM; in test [1], 0.75 µM.

Take `O=c1cc(-c2ccc(OCCOCCN(CCOCCOc3ccc(-c4cc(=O)c5ccccc5o4)cc3)Cc3cccc(F)c3)cc2)oc2ccccc12`: in test [1], the half-inhibitory concentration (IC50) was greater than 100 µM.
